Experimental data taken from ChEMBL document CHEMBL1130202, “Biologically active heteroarotinoids exhibiting anticancer activity and decreased toxicity” (J Med Chem, 1997).
Activity calls are given as the source filed them. The rule behind the calls is not given here.

Legend:
Mus musculus [1] = assay: Effect of compound on adrenal to body weight ratios in mice at 0.2 mg/kg/day dose; all the animals died by day 65; type: functional, organism-based
Mus musculus [2] = assay: Effect of compound on adrenal to body weight ratios in mice at 0.4 mg/kg/day dose; all the animals died by day 65; type: functional, organism-based
Mus musculus [3] = assay: Effect of compound on adrenal to body weight ratios in mice at 0.8 mg/kg/day dose; all the animals died by day 65; type: functional, organism-based
Mus musculus [4] = assay: Effect of compound on right testicle to body weight ratios in mice at 0.4 mg/kg/day dose on day 65; type: functional, organism-based
Mus musculus [5] = assay: Effect of compound on Spleen to body weight ratios in mice at 0.01 mg/kg/day dose; all the animals died by day 65; type: functional, organism-based
Mus musculus [6] = assay: Alopecia observed at 0.4 mg/kg/day dose in mice with hypervitaminosis; 8/16; type: functional, organism-based
Mus musculus [7] = assay: Avoiding pressure on limbs at 0.2 mg/kg/day dose in mice with hypervitaminosis; 0/16; type: functional, organism-based; conditions: Limb
Mus musculus [8] = assay: Avoiding pressure on limbs at 0.4 mg/kg/day dose in mice with hypervitaminosis; 0/16; type: functional, organism-based; conditions: Limb
Mus musculus [9] = assay: Enlarged lymph in gross pathological observations with hypervitaminosis A in mice at 0.4 mg/kg/day dose with gross observations/total number of animals in group; 12/16; type: functional, organism-based
Mus musculus [10] = assay: Enlarged spleen in Gross pathological observations with hypervitaminosis A at 0.8 mg/kg/day dose with gross observations/total number of animals in group; 0/16; type: functional, organism-based
Mus musculus [11] = assay: Skin scaling at 0.01 mg/kg/day in mice with hypervitaminosis; 4/8; type: functional, organism-based
Mus musculus [12] = assay: Skin scaling at 0.1 mg/kg/day in mice with hypervitaminosis; 14/16; type: functional, organism-based
Mus musculus [13] = assay: Approximate day to determine 10% weight loss in mice at 0.01 mg/kg/day; type: functional
Method in brief: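 Male B6D2F1 mice dosed daily by gavage in corn oil; body weights followed to termination (day 65, or day 25 for TTNPB 0.01/0.05 mg/kg/day groups) and compared with the matching vehicle group. Value is approximate day of onset of 10% body weight reduction versus vehicle.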

[14] = Mortality rate in mice at 0.05 mg/kg/day; type: ADME, organism-based; conditions: mouse, in vivo
Method in brief: (§1)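 Male B6D2F1 mice given compound daily by gavage in corn oil at the stated dose levels, with corn oil vehicle controls. Deaths counted as animals found dead or sacrificed moribund, with day(s) of death recorded. Heteroarotinoid groups ran to day 65 and low-dose reference groups to day 25.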

[15] = Mortality rate in mice at 0.1 mg/kg/day; range (12-24); type: ADME, organism-based; conditions: mouse, in vivo; method in brief: as §1
[16] = Mortality rate in mice at 0.4 mg/kg/day; range (8-19); type: ADME, organism-based; conditions: mouse, in vivo; method in brief: as §1
Mus musculus [17] = assay: Fracture incidents in mouse at 0.05 mg/kg/day; 7/8
Mus musculus [18] = assay: Average number of fractures per mouse at 0.8 mg/kg/day
Mus musculus [19] = assay: Average number of fractures per mouse at 0.2 mg/kg/day; 1/3
Mus musculus [20] = species: Mus musculus; assay: Effect of compound on Spleen to body weight ratios in mice at low dose; type: functional
Method in brief: (§2)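 Male B6D2F1 mice dosed daily by gavage with compound in corn oil; vehicle 1 (corn oil) controls run to termination on day 65. Low, mid 1, mid 2 and high dose groups, with dosage increases partway through the study. Organ-to-body weight ratios (×1000) taken at necropsy on day 65, reported as mean ± SD for 4 to 8 animals and as % difference from vehicle.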

Mus musculus [21] = species: Mus musculus; assay: Enlarged lymph in gross pathological observations in mice with hypervitaminosis A at mid dose 1 with gross observations/total number of mice in group; 0/16; type: functional, organism-based
Mus musculus [22] = species: Mus musculus; assay: Alopecia in mice observed at low dose with Hypervitaminosis; 1/16; type: functional, organism-based
Mus musculus [23] = species: Mus musculus; assay: Alopecia in mice observed at mid dose 1 with Hypervitaminosis; 1/16; type: functional, organism-based
Mus musculus [24] = species: Mus musculus; assay: Avoiding pressure on limbs in mice at mid dose 1 with Hypervitaminosis; 0/16; type: functional, organism-based; conditions: Limb
Mus musculus [25] = species: Mus musculus; assay: Effect of compound on serum Alkaline phosphatase levels in mice at mid dose 1 on day 29; type: functional
Method in brief: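 Male B6D2F1 mice dosed daily by oral gavage in corn oil at low, mid 1, mid 2 or high dose. Blood sampled on set days (8, 29, 36, 65) for clinical chemistry, serum alkaline phosphatase and triglycerides. Group mean ± SD reported as % relative to vehicle 1; significance p < 0.05 versus corn oil vehicle.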

Mus musculus [26] = species: Mus musculus; assay: Enlarged spleen in Gross pathological observations in mice with hypervitaminosis A at mid dose 1 with gross observations/total number of mice in group; 0/16; type: functional, organism-based
Mus musculus [27] = species: Mus musculus; assay: Skin scaling in mice at high dose with Hypervitaminosis; 0/16; type: functional, organism-based
Mus musculus [28] = species: Mus musculus; assay: Alopecia in mice observed at mid dose 1 with Hypervitaminosis; 2/16; type: functional, organism-based
Mus musculus [29] = species: Mus musculus; assay: Alopecia in mice observed at mid dose 2 with Hypervitaminosis; 3/16; type: functional, organism-based
Mus musculus [30] = species: Mus musculus; assay: Effect of compound on white blood cells levels in mice at low dose on day 8; type: functional
Method in brief: (§3)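 Male B6D2F1 mice were gavaged daily with compound in corn oil at low, mid 1, mid 2 or high dose. Serum triglycerides and circulating white blood cells were measured on the stated day (8, 29, 36, 65). Values are group mean ± SD expressed as % relative to corn-oil vehicle, with significance at p ≤ 0.05.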

Mus musculus [31] = species: Mus musculus; assay: Effect of compound on serum triglycerides levels in mice at mid dose 2 on day 36; type: functional; method in brief: as §3
Mus musculus [32] = species: Mus musculus; assay: Mortality rate in mice in low dose; type: functional; method in brief: as §1
Mus musculus [33] = species: Mus musculus; assay: Fracture incidence in mouse at high dose; 3/8
Mus musculus [34] = species: Mus musculus; assay: Fracture incidence in mouse at mid dose 2; 4/8
Mus musculus [35] = species: Mus musculus; assay: Enlarged lymph in gross pathological observations in mice with hypervitaminosis A at low dose with gross observations/total number of mice in group; 6/16; type: functional, organism-based
Mus musculus [36] = species: Mus musculus; assay: Enlarged lymph in gross pathological observations in mice with hypervitaminosis A in mice at high dose with gross observations/total number of mice in group; 8/16; type: functional, organism-based
Mus musculus [37] = species: Mus musculus; assay: Enlarged spleen in Gross pathological observations in mice with hypervitaminosis A at low dose with gross observations/total number of mice in group; 3/16; type: functional, organism-based
Mus musculus [38] = species: Mus musculus; assay: Enlarged spleen in Gross pathological observations in mice with hypervitaminosis A at mid dose 1 with gross observations/total number of mice in group; 5/16; type: functional, organism-based
Mus musculus [39] = species: Mus musculus; assay: Compound toxicity determined by total dose to termination (day 25/65) in low dose; type: functional
Method in brief: (§4)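 Male B6D2F1 mice given daily oral gavage in corn oil; dosages increased during the study (day 30 or day 51 depending on compound). Cumulative dose in mg/kg administered up to termination (day 65, or day 25 for TTNPB 0.01/0.05 mg/kg/day groups).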

Mus musculus [40] = species: Mus musculus; assay: Compound toxicity determined by total dose to termination (day 25/65) in mid dose 1; type: functional; method in brief: as §4
Mus musculus [41] = species: Mus musculus; assay: Effect of compound on adrenal to body weight ratios in mice at high dose on day 65; all the animals died by day 65; type: functional, organism-based; method in brief: as §2
Mus musculus [42] = species: Mus musculus; assay: Fracture incidence in mouse at mid dose 2; 6/7

C/C(=C\c1ccc(C(=O)O)cc1)c1ccc2c(c1)C(C)(C)CCC2(C)C
Activity (Mus musculus [1]): Toxic
Activity (Mus musculus [2]): Toxic
Activity (Mus musculus [3]): Toxic
Activity (Mus musculus [4]): Toxic
Activity (Mus musculus [5]): Toxic
Activity (Mus musculus [6]): Weak activity
Activity (Mus musculus [7]): inactive
Activity (Mus musculus [8]): inactive
Activity (Mus musculus [9]): Active
Activity (Mus musculus [10]): inactive
Activity (Mus musculus [11]): Weak activity
Activity (Mus musculus [12]): Active
Activity (Mus musculus [13]): >25
Mortality [14]: 3 day of death
Mortality [15]: 7 day of death
Mortality [16]: 14 day of death
Activity (Mus musculus [17]): Active
Activity (Mus musculus [18]): 0
Activity (Mus musculus [19]): Weak activity

CC(/C=C/C=C(\C)c1ccc2c(c1)C(C)(C)CCS2)=C\C(=O)O
Activity (Mus musculus [20]): 2.1
Activity (Mus musculus [21]): inactive
Activity (Mus musculus [22]): inactive
Activity (Mus musculus [23]): inactive
Activity (Mus musculus [24]): inactive
Activity (Mus musculus [25]): 135.8
Activity (Mus musculus [26]): inactive
Activity (Mus musculus [27]): inactive

CC(/C=C/C=C(\C)c1ccc2c(c1)C(C)(C)CCO2)=C\C(=O)O
Activity (Mus musculus [28]): inactive
Activity (Mus musculus [29]): inactive
Activity (Mus musculus [30]): 4.84
Activity (Mus musculus [31]): 195.9
Mortality (Mus musculus [32]): 0 day of death
Activity (Mus musculus [33]): Weak activity
Activity (Mus musculus [34]): Weak activity

C/C(=C\c1ccc(C(=O)O)cc1)c1ccc2c(c1)C(C)(C)CCO2
Activity (Mus musculus [35]): Weak activity
Activity (Mus musculus [36]): Weak activity
Activity (Mus musculus [37]): inactive
Activity (Mus musculus [38]): Weak activity
Total dose (Mus musculus [39]): 147.1 mg/kg
Total dose (Mus musculus [40]): 294.2 mg/kg
Activity (Mus musculus [41]): Toxic
Activity (Mus musculus [42]): Active
